This note sets out measurements from ChEMBL document CHEMBL1125165, “Inhibition of ornithine decarboxylase by the isomers of 1,4-dimethylputrescine” (J Med Chem, 1990).

Values joined by “and” are separate entries in the source; they are usually repeats but may differ in a detail not shown here. Equal values may be shown once.

Assay [1] has as its target T1, Ornithine decarboxylase (Rattus norvegicus) (UniProt P09057).
T1 sequence (whole entry): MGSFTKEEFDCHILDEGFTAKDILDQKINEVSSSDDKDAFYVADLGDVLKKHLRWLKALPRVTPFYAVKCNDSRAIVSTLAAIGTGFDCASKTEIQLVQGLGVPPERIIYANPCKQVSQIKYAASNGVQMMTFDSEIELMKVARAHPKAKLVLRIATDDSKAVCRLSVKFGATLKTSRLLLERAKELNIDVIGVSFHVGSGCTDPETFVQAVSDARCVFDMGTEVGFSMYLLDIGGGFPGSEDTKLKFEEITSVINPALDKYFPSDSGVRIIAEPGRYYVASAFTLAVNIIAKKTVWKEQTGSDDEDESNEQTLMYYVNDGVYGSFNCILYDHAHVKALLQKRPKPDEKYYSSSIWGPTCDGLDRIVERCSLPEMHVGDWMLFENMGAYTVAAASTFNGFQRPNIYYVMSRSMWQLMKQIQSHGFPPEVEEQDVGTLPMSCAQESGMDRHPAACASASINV
Kind of assay: In vivo inhibitory activity against Ornithine Decarboxylase (ODC) in H-35 hepatoma cells. On the set-up: unit not given here. It is filed as functional.

Assay [2] addresses T1, Ornithine decarboxylase (Rattus norvegicus). Kind of assay: In vivo inhibitory activity against Ornithine Decarboxylase (ODC) in rats. It is filed as functional, organism-based. On the set-up: concentration or dose not given beside the values.
Assay [3] deals with T2, Ornithine decarboxylase (Rattus norvegicus, UniProt P09057).
T2 sequence (P09057 whole entry): T1 sequence (whole entry)
Kind of assay: (§1) In vitro inhibitory activity against Ornithine Decarboxylase (ODC) isolated from the livers of thioactamide treated rats. It is filed as functional, tissue-based, Liver. A digest of the protocol: (§2)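 ODC was partially purified from livers of rats injected with thioacetamide (100 mg/kg), with specific activity 0.2 nmol/min per mg protein. Activity was measured in vitro across inhibitor concentrations. Ki was obtained by replotting apparent Km against inhibitor concentration.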

The species named for assay [4] is Rattus norvegicus. Kind of assay: Effect on spermine content of (+) isomer Dexamethasone treated rats after 4 hour. Format: functional. A digest of the protocol:
(§3)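 Female Wistar rats (100-130 g) were pretreated with dexamethasone or thioacetamide, and the analogue was given ip in saline-buffered solution. Liver was sampled 1 h or 3-4 h later. Free polyamines and analogue were measured in perchloric extracts. Polyamines are expressed as % of the inducer-treated liver content. Analogue is expressed as % of the total injected per g liver (10 ± 0.5 μmol). Mean ± SD, three experiments in duplicate.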

The species entered for assay [5] is Rattus norvegicus. In words: Effect on spermine content of (-) isomer Dexamethasone treated rats after 1 hour. It is filed as functional. An outline of the steps:
as §3

The species named for assay [6] is Rattus norvegicus. In words: Effect on spermine content of Dexamethasone treated rats. Format: functional. A digest of the protocol:
as §3

The species entered for assay [7] is Rattus norvegicus. In words: Effect on spermine content of Thioacetamide treated rats after 1 hr. It is filed as functional. An outline of the steps:
as §3

For assay [8], the species on record is Rattus norvegicus. In words: Effect on spermine content of Thioacetamide treated rats after 3 hour. It is filed as functional. A digest of the protocol:
as §3

The species named for assay [9] is Rattus norvegicus. Kind of assay: Effect on spermine content of Thioacetamide treated rats after 3 hr. Format: functional. An outline of the steps: as §3
The species named for assay [10] is Rattus norvegicus. In words: Effect on spermine content of Thioacetamide treated rats. It is filed as functional. A digest of the protocol: as §3
For assay [11], the species on record is Rattus norvegicus. Kind of assay: Effect on spermine content of meso isomer Dexamethasone treated rats after 1 hour. Format: functional. An outline of the steps:
as §3

The species named for assay [12] is Rattus norvegicus. Kind of assay: Effect on spermine content of meso isomer Dexamethasone treated rats after 4 hour. It is filed as functional. An outline of the steps: as §3
Assay [13] is filed under the species Rattus norvegicus. Kind of assay: Effect on spermidine content of Thioacetamide treated rats. It is filed as functional. A digest of the protocol:
as §3

The species entered for assay [14] is Rattus norvegicus. In words: Effect on spermidine content of meso isomer Dexamethasone treated rats after 1 hour. Format: functional. A digest of the protocol:
as §3

The species entered for assay [15] is Rattus norvegicus. Kind of assay: Effect on spermidine content of meso isomer Dexamethasone treated rats after 4 hour. It is filed as functional. An outline of the steps:
as §3

The species entered for assay [16] is Rattus norvegicus. Kind of assay: Effect on spermine content of (+) isomer Dexamethasone treated rats after 1 hour. It is filed as functional. A digest of the protocol: as §3
The species entered for assay [17] is Rattus norvegicus. In words: Effect on 1,4-Dimethylputrescine content of (+) isomer Dexamethasone treated rats after 1 hour. Format: functional. An outline of the steps: as §3
The species named for assay [18] is Rattus norvegicus. Kind of assay: Effect on 1,4-Dimethylputrescine content of (-) isomer Dexamethasone treated rats after 1 hour. It is filed as functional. An outline of the steps: as §3
Assay [19] is filed under the species Rattus norvegicus. In words: Effect on 1,4-Dimethylputrescine content of (-) isomer Dexamethasone treated rats after 4 hour. It is filed as functional. A digest of the protocol:
as §3

For assay [20], the species on record is Rattus norvegicus. Kind of assay: Effect on 1,4-Dimethylputrescine content of Thioacetamide treated rats after 1 hr. Format: functional. A digest of the protocol:
as §3

The species entered for assay [21] is Rattus norvegicus. Kind of assay: Effect on 1,4-Dimethylputrescine content of Thioacetamide treated rats after 3 hr. Format: functional. A digest of the protocol:
as §3

The species entered for assay [22] is Rattus norvegicus. In words: Effect on 1,4-Dimethylputrescine content of meso isomer Dexamethasone treated rats after 1 hour. Format: functional. An outline of the steps: as §3
The species named for assay [23] is Rattus norvegicus. In words: Effect on 1,4-Dimethylputrescine content of meso isomer Dexamethasone treated rats after 4 hour. It is filed as functional. An outline of the steps:
as §3

The species named for assay [24] is Rattus norvegicus. Kind of assay: Effect on 1,4-Dimethylputrescinecontent of (+) isomer Dexamethasone treated rats after 4 hour. It is filed as functional. A digest of the protocol:
as §3

The species named for assay [25] is Rattus norvegicus. Kind of assay: Effect on putrescine content of (+) isomer Dexamethasone treated rats after 1 hour. Format: functional. An outline of the steps:
as §3

The species named for assay [26] is Rattus norvegicus. Kind of assay: Effect on putrescine content of (+) isomer Dexamethasone treated rats after 4 hour. It is filed as functional. A digest of the protocol:
as §3

For assay [27], the species on record is Rattus norvegicus. Kind of assay: Effect on putrescine content of (-) isomer Dexamethasone treated rats after 1 hour. Format: functional. A digest of the protocol:
as §3

Assay [28] is filed under the species Rattus norvegicus. In words: Effect on putrescine content of (-) isomer Dexamethasone treated rats after 4 hr. Format: functional. A digest of the protocol: as §3
The species entered for assay [29] is Rattus norvegicus. In words: Effect on putrescine content of Thioacetamide treated rats after 3 hr. It is filed as functional. An outline of the steps: as §3
For assay [30], the species on record is Rattus norvegicus. In words: Effect on putrescine content of Thioacetamide treated rats. It is filed as functional. A digest of the protocol:
as §3

The species entered for assay [31] is Rattus norvegicus. In words: Effect on putrescine content of meso isomer Dexamethasone treated rats after 1 hour. It is filed as functional. An outline of the steps: as §3
For assay [32], the species on record is Rattus norvegicus. Kind of assay: Effect on putrescine content of meso isomer Dexamethasone treated rats after 4 hour. It is filed as functional. A digest of the protocol: as §3
The species entered for assay [33] is Rattus norvegicus. Kind of assay: Effect on spermidine content of (+) isomer Dexamethasone treated rats after 1 hour. Format: functional. A digest of the protocol:
as §3

For assay [34], the species on record is Rattus norvegicus. In words: Effect on spermidine content of (+) isomer Dexamethasone treated rats after 4 hour. Format: functional. A digest of the protocol: as §3
The species named for assay [35] is Rattus norvegicus. Kind of assay: Effect on spermidine content of (-) isomer Dexamethasone treated rats after 1 hour. Format: functional. An outline of the steps: as §3
The species entered for assay [36] is Rattus norvegicus. Kind of assay: Effect on spermidine content of (-) isomer Dexamethasone treated rats after 4 hour. It is filed as functional. A digest of the protocol:
as §3

For assay [37], the species on record is Rattus norvegicus. Kind of assay: Effect on spermidine content of Dexamethasone treated rats. It is filed as functional. A digest of the protocol: as §3
Assay [38] is filed under the species Rattus norvegicus. Kind of assay: Effect on spermidine content of Thioacetamide treated rats after 1 hr. It is filed as functional. An outline of the steps: as §3
For assay [39], the species on record is Rattus norvegicus. Kind of assay: Effect on spermidine content of Thioacetamide treated rats after 3 hr. Format: functional. A digest of the protocol:
as §3

The species entered for assay [40] is Rattus norvegicus. Kind of assay: Effect on spermine content of (-) isomer Dexamethasone treated rats after 4 hour. Format: functional. An outline of the steps: as §3
For assay [41], the species on record is Rattus norvegicus. In words: Effect on putrescine content of Dexamethasone treated rats. It is filed as functional. A digest of the protocol: as §3
A short description of assay [42]: as §1. Format: functional, tissue-based, Rattus norvegicus, Liver. An outline of the steps:
as §2

On to `CC(N)C(C)CCN` (mixture of isomers), for which the Activity in [1] came to 75. The Inhibition (commonly how much of the control response was suppressed) in assay [2] turned out to be 70%. In addition, in assay [3], the Ki (usually a dissociation constant, usually derived from enzyme kinetics or from competition with a known ligand) worked out at 3.8 mM.

In assay [1], `CNCCCCNC` came in with an Activity of 72. Besides, the Inhibition in assay [2] amounted to 30%.

In assay [1], `CN(C)CCCCN` showed an Activity of 68. For the same compound, the Inhibition in assay [2] was found to be 60%. Besides, in assay [3], the affinity corresponds to a Ki of 3 mM.

As to `CC(N)CCC(C)N` (stereo unspecified) [listing 1 of 2 here], the Polyamine content in assay [4] was 1800 nM/g; in assay [5] it was 2240 nM/g; in [6], 2170 nM/g; in assay [7], 2600 nM/g and 2500 nM/g and 2350 nM/g; in assay [8], 2600 nM/g; in [9], 3000 nM/g and 2350 nM/g. In addition, the Polyamine content in [10] stood at 2400 nM/g; in [11], 2060 nM/g; in [12], 2250 nM/g; in assay [13] it was 2680 nM/g; in assay [14] it was 1920 nM/g; in assay [15] it was 2280 nM/g. The Polyamine content in assay [16] is 1930 nM/g; in assay [17], 1800 nM/g; in assay [18], 1640 nM/g; in assay [19], 40 nM/g; in [20], 2700 nM/g and 1850 nM/g and 2800 nM/g; in [21] it was 1550 nM/g and 900 nM/g and 1150 nM/g. Moreover, the Polyamine content turned out to be 1640 nM/g in [22]; 50 nM/g in assay [23]; 400 nM/g in [24]; 60 nM/g in [25]; 660 nM/g in assay [26]; 100 nM/g in [27]. The Polyamine content in assay [28] was 580 nM/g; in [29], 290 nM/g and 510 nM/g and 410 nM/g; in [30], 1370 nM/g; in [31], 160 nM/g; in assay [32], 890 nM/g; in [33] it was 2180 nM/g. Moreover, the Polyamine content in assay [34] is 850 nM/g; in [35] it was 1280 nM/g; in [36], 2080 nM/g; in assay [37], 2300 nM/g; in [38], 1870 nM/g and 1950 nM/g and 2800 nM/g; in assay [39] it was 2400 nM/g and 1475 nM/g and 2500 nM/g. Also, the values for the Polyamine content in assay [40] and in assay [41] were 2220 nM/g and 980 nM/g, respectively.

With `CC(N)CC(C)CN` (mixture of isomers), the Activity in assay [1] is 85. The compound also registered an Inhibition in [2] of 76%. In [3], this compound gave an inhibition constant Ki of 2.9 mM.

Compound `CC(N)CCC(C)N` (stereo unspecified) [listing 2 of 2 here] returned an Activity in assay [1] of 90. Moreover, the Inhibition in [2] was found to be 93%.

Turning to `CC(CN)C(C)CN` (mixture of isomers), the Ki in [42] amounted to 1 mM.

Take `CC(N)CCC(C)N` (racemic): in assay [1], the Activity was determined as 91. Also, the Inhibition in assay [2] was 96%.

For the compound `CC(N)CCC(C)N` (single isomer, unassigned; (+)), the Activity in assay [1] came to 96. Further, the Inhibition in assay [2] came to 98%.

In turn, `NCCCCN` [PUTRESCINE] came in with an Activity in [1] of 90. Further, the Inhibition in assay [2] came out at 55%. In assay [3], this compound yielded a Ki of 3.3 mM.

For `CC(N)CCC(C)N` (single isomer, unassigned; (-)), the Activity in [1] came out at 97. Further, the Inhibition in assay [2] was determined as 97%.
